Laboratory results as given in ChEMBL document CHEMBL1151874, “Design and synthesis of novel hybrid benzamide-peptide histone deacetylase inhibitors” (Bioorg Med Chem Lett, 2009).
Calls of active or inactive are those of the source. No cut-off for these calls is given here. Non-standard residues stand in square brackets, D forms with d. Residues, ends and D or L forms follow the SMILES beside them. *: point of attachment. Asu = N[C@@H](CCCCCC(=O)O)C(=O)O; NH(2-NH2-phenyl) = Nc1ccccc1N*

What was measured:
Histone deacetylase 1 = Histone deacetylase 1 (Homo sapiens, UniProt Q13547); assay: Inhibition of human recombinant HDAC1
Method in brief: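 Enzyme source: recombinant human HDAC1. IC50 reported as mean of two experiments with standard error.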

Histone deacetylase 3 = Histone deacetylase 3 (Homo sapiens, UniProt O15379); assay: Inhibition of human recombinant HDAC3
Method in brief: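 Recombinant human HDAC1 or HDAC3 enzyme inhibition assay. IC50 values are means of two experiments, with standard error reported.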

[1] = biological target: Histone deacetylase (Homo sapiens) (UniProt Q13547+O15379+Q9UBN7+Q92769+Q9UQL6+Q8WUI4+Q9BY41+Q96DB2+P56524+Q9UKV0+Q969S8); assay: Inhibition of HDAC in human GM15850 cells assessed as effect on histone H3 acetylation at 20 uM after 48 hrs by Western blot analysis; type: cell-based
Method in brief: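 Human lymphoblastoid line GM15850 exposed to compound at 20 µM for 48 h; endogenous histone H3 acetylation judged by western blot.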

Homo sapiens = species: Homo sapiens; assay: Selectivity ratio of IC50 for human recombinant HDAC1 to IC50 for human recombinant HDAC3
[2] = Inhibition of Eimeria tenella HDAC1 assessed as [3H]acetate release by scintillation counting

Histone deacetylase 3, sequence (O15379 whole entry): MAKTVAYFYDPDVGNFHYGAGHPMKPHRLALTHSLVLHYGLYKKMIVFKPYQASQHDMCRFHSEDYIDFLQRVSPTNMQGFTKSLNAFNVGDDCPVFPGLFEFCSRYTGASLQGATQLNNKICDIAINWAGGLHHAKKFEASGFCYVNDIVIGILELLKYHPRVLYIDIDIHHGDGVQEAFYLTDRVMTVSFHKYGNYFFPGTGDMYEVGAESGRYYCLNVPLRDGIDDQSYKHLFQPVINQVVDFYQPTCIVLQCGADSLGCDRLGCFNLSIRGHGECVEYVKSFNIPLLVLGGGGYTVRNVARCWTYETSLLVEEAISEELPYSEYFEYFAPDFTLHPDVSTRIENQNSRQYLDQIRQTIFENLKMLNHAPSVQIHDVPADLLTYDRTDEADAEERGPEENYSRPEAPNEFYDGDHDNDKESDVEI
Histone deacetylase 1, sequence (Q13547 whole entry): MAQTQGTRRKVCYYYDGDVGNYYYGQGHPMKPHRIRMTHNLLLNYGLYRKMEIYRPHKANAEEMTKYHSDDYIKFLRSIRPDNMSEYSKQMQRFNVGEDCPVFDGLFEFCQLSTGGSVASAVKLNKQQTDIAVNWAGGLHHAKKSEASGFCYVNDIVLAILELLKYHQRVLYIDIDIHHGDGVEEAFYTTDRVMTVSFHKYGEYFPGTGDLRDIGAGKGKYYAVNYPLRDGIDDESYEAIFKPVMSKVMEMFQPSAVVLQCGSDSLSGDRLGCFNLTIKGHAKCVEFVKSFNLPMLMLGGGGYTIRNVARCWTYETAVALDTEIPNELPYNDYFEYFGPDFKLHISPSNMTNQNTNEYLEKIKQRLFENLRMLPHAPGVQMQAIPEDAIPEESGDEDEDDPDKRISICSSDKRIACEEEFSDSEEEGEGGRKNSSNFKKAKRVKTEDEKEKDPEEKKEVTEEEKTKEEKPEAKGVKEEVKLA

| IC50 (Histone deacetylase 1) | IC50 (Histone deacetylase 3) | Activity [1] | Ratio IC50 (Homo sapiens) | Structure (SMILES) | IC50 [2] |
| --- | --- | --- | --- | --- | --- |
| 4.7 µM | 1.3 µM | Active | – | N=C(N)NCCC[C@H](N)C(=O)NCC(=O)N[C@@H](CCCCCC(=O)Nc1ccccc1N)C(=O)Nc1ccccc1N | – |
| 83.9 µM | 4.3 µM | Active | 19 | Cc1ccc(C(=O)NCC(=O)NCCC(=O)Nc2ccccc2N)cc1 | – |
| 7.3 µM | 3.4 µM | – | – | Nc1ccccc1NC(=O)CCCCC[C@H](NC(=O)[C@@H]1CCCN1C(=O)[C@@H](N)Cc1ccccc1)C(=O)Nc1ccccc1N | – |
| 9.2 µM | 2.2 µM | – | – | Cc1ccc(C(=O)N[C@@H](CCCN=C(N)N)C(=O)NCCC(=O)Nc2ccccc2N)cc1 | – |

Second part, the compound before the results:

| Structure (SMILES) | IC50 (Histone deacetylase 1) | IC50 (Histone deacetylase 3) | Activity [1] | Ratio IC50 (Homo sapiens) | IC50 [2] |
| --- | --- | --- | --- | --- | --- |
| Nc1ccccc1NC(=O)CCCCC[C@@H]1NC(=O)[C@H]2CCCN2C(=O)[C@H](Cc2ccccc2)NC(=O)[C@H](Cc2ccccc2)NC1=O | 20.5 µM | 5.6 µM | – | – | – |
| CCC(=O)CCCCC[C@@H]1NC(=O)[C@H]2CCCCN2C(=O)[C@H]([C@@H](C)CC)NC(=O)[C@H](Cc2cn(OC)c3ccccc23)NC1=O [APICIDIN] | – | – | – | – | 0.004 µM |
| N=C(N)NCCC[C@@H]1NC(=O)CNC(=O)[C@H](CCCCCC(=O)Nc2ccccc2N)NC(=O)CNC1=O (cyclo([Asu](NH(2-NH2-phenyl))GRG)) | – | – | Active | – | – |
| Nc1ccccc1NC(=O)CCCCC[C@H](NC(=O)[C@H]1CCCN1C(=O)[C@@H](N)Cc1ccccc1)C(=O)N[C@@H](Cc1ccccc1)C(=O)O | 84.2 µM | 27.2 µM | – | – | – |
